From ChEMBL document CHEMBL3351238, “Part I. Synthesis, biological evaluation and docking studies of new 2-furylbenzimidazoles as antiangiogenic agents” (Eur J Med Chem, 2014)
Converted amounts (≈) assume the structure as drawn.

Tests used:
MCF7 [1] = test: Inhibition of VEGF production in human MCF7 cells at cytotoxic IC50 level after 24 hrs by ELISA; type: functional
Procedure, shortened: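 MCF-7 from ATCC, grown in DMEM with 10% heat-inactivated FCS, penicillin and streptomycin at 37 °C in 5% CO2, 0.50 × 10^6 cells per 25 cm2 flask. Compound in DMSO (tamoxifen as reference) added for 24 h. Cells homogenized in saline. Human VEGF measured by double-antibody sandwich ELISA (biotin antibody, streptavidin-HRP, A450) against a standard curve, duplicate determinations. Inhibition relative to untreated cells.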

MCF7 [2] = test: Cytotoxicity against human MCF7 cells after 48 hrs by sulforhodamine B assay; type: functional, cell-based; details: MCF7, 48 h
Procedure, shortened: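 MCF-7 cells seeded at 10^4 per well and allowed 24 h to attach, then exposed to 0.0, 5.0, 12.5, 25.0 and 50 μg/ml, six wells per dose, for 48 h at 37 °C in 5% CO2. Cells were fixed and stained with sulforhodamine B. Bound dye was recovered in Tris EDTA and read on an ELISA reader. IC50 taken from the survival-fraction versus concentration curve.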

[3] = target: T1, Prostaglandin G/H synthase 1 (Ovis aries, UniProt P05979); test: Inhibition of ovine COX1 assessed as reduction in PGH2-dervied PGF2alpha production using arachidonic acid substrate by enzyme immunoassay
T1 sequence (P05979 whole entry): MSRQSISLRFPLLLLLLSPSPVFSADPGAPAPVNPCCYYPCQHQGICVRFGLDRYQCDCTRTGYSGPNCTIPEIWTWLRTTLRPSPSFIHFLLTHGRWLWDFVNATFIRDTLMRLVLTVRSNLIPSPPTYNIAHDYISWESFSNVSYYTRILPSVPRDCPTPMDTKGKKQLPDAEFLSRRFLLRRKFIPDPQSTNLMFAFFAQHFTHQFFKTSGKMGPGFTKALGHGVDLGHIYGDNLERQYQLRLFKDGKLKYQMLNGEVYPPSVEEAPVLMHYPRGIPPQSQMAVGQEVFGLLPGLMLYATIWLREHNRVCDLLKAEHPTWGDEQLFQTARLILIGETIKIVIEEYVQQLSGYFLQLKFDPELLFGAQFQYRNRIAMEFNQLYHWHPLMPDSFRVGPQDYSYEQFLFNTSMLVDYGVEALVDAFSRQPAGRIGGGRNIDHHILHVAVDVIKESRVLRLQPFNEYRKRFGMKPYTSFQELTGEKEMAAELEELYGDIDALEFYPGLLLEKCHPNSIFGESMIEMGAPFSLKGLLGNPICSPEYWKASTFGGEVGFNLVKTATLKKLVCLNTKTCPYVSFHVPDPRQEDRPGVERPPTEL
Procedure, shortened: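 Arachidonic acid added and reaction stopped with HCl after 2 min. PGH2 reduced with SnCl2 and PGF2α quantified by competitive EIA at 410 nm. IC50 from concentration–inhibition curve, duplicates.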

Row | SMILES | inhibition (INH) (MCF7 [1]) [%] | IC50 (MCF7 [2]) [µg/mL] | IC50 [3] [µM]
1 | Cc1ccc(-c2nc3ccccc3n2S(=O)(=O)c2ccccc2)o1 | 98 | 8.63 (≈ 25.5 µM) | 
2 | CSc1nnc(-n2c(-c3ccco3)nc3ccccc32)o1 | 16 | 19.3 (≈ 64.7 µM) | 
3 | CCOC(=O)Cn1c(-c2ccco2)nc2ccccc21 | 62 | 15.2 (≈ 56.2 µM) | 
4 | NNC(=O)Cn1c(-c2ccco2)nc2ccccc21 | 24 | 20.2 (≈ 78.8 µM) | 
5 | Nn1c(Cn2c(-c3ccco3)nc3ccccc32)n[nH]c1=S | 91 | 20.5 (≈ 65.6 µM) | > 50
6 | c1ccc(Cn2c(-c3ccco3)nc3ccccc32)cc1 | 98 | 6.98 (≈ 25.4 µM) | 
7 | c1coc(-c2nc3ccccc3[nH]2)c1 [FUBERIDAZOLE] | 15 | 21.5 (≈ 117 µM) | 
8 | CCOC(=O)C/C(C)=N/NC(=O)Cn1c(-c2ccc(C)o2)nc2ccccc21 | 24 | 19.6 (≈ 51.3 µM) | 
9 | Cc1ccc(-c2nc3ccccc3n2CC(=O)NN)o1 | 86 | 22.4 (≈ 82.9 µM) | > 50
10 | CCOC(=O)Cn1c(-c2ccc(C)o2)nc2ccccc21 | 28 | 17.8 (≈ 62.6 µM) | 
11 | S=c1[nH]nc(Cn2c(-c3ccco3)nc3ccccc32)o1 | 41 | 16.9 (≈ 56.6 µM) | 
12 | CC/C(=C(\c1ccccc1)c1ccc(OCCN(C)C)cc1)c1ccccc1 [TAMOXIFEN] | 98 | 8 (≈ 21.5 µM) | 
13 | NNC(=O)Cn1c(-c2ccc(CNCc3ccccc3)o2)nc2ccccc21 | 19 | 19.3 (≈ 51.4 µM) | 
14 | Cc1ccc(-c2nc3ccccc3n2Cc2n[nH]c(=S)o2)o1 | 39 | 16.6 (≈ 53.1 µM) | 
15 | CCOC(=O)C/C(C)=N/NC(=O)Cn1c(-c2ccco2)nc2ccccc21 | 38 | 17 (≈ 46.1 µM) | 
16 | NNC(=O)Cn1c(-c2ccc(CNc3ccncc3)o2)nc2ccccc21 | 90 | 22 (≈ 60.7 µM) | > 50
17 | O=S(=O)(c1ccccc1)n1c(-c2ccco2)nc2ccccc21 | 14 | 21.2 (≈ 65.4 µM) | 
18 | Cc1ccc(-c2nc3ccccc3[nH]2)o1 | 95 | 14 (≈ 70.6 µM) | 
